The source of these data is BindingDB's records for doi:10.1021/jm900106f (St. Jude Children'S Research Hospital, 2009).

The target of the test is T1, Zinc finger protein GLI1 (Homo sapiens, UniProt P08151).
T1 sequence (P08151 whole entry): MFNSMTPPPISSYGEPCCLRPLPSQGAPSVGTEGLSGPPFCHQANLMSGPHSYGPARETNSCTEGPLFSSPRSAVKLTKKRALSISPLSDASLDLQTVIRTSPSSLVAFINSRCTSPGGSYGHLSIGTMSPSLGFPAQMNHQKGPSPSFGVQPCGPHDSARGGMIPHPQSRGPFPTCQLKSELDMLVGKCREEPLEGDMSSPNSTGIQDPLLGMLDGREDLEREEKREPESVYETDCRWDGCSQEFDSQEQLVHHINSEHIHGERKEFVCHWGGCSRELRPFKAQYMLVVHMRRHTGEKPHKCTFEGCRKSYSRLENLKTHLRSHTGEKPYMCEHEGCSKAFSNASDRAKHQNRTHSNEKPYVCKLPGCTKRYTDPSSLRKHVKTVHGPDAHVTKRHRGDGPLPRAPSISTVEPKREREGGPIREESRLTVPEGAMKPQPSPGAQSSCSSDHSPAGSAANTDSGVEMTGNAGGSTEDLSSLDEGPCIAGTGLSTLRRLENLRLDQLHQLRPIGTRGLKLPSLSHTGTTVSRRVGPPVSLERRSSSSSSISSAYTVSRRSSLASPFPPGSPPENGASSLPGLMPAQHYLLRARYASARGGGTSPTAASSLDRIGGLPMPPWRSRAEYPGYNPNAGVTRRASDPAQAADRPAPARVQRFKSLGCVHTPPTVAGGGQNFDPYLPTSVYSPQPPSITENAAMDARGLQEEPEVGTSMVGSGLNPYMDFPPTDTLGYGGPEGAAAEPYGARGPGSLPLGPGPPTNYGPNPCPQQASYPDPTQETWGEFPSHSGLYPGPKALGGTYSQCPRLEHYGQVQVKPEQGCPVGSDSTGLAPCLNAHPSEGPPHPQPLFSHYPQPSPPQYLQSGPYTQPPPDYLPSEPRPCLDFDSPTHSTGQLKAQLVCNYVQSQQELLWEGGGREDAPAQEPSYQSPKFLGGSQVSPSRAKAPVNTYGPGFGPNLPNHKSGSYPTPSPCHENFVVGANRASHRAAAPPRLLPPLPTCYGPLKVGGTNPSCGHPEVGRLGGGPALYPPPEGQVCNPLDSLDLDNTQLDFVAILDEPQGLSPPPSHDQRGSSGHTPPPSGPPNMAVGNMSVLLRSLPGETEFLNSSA
As to the kind of experiment: Inhibition of exogenously transfected human Gli1-mediated transcriptional activity in mouse C3H10T1/2 cells after 24 hrs by luciferase reporter gene assay. The essentials:
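They were replated 18 h later, given compound or DMSO 6 h after plating, and exposed for 24 h at 37 °C, 5% CO2. Lysate was read by dual luciferase as firefly/Renilla, triplicate, DMSO = 0%. IC50 came from curve fitting.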
For orientation: Reporter assays use an easily measured gene product as a stand-in for the process of interest.
The term IC50 denotes the concentration that inhibits the measured activity by half. Read a high IC50 as weaker potency in that assay. `C[C@H](C(=O)N(CCc1ccc(O)cc1)CCc1ccc(O)cc1)c1cccc(C(=O)c2ccccc2)c1` [(S)-2-(3-Benzoylphenyl)-N,N-bis(4-hydroxyphenethyl)propanamide] showed an IC50 of 9.4 µM. As for `CCCN(CCc1ccc(O)cc1)C(=O)[C@@H](C)c1cccc(C(=O)c2ccccc2)c1` [(S)-2-(3-Benzoylphenyl)-N-(4-hydroxyphenethyl)-N-propylpropanamide], the figure is 6.9 µM.

For `C[C@H](C(=O)NCCc1ccc(O)cc1)c1cccc(C(=O)c2ccccc2)c1` [(S)-2-(3-Benzoylphenyl)-N-(4-hydroxyphenethyl)propanamide], the midpoint of inhibition, the IC50, lay at 11.4 µM.
